Assay results reported in ChEMBL document CHEMBL4219021, “Discovery of a Small-Molecule Degrader of Bromodomain and Extra-Terminal (BET) Proteins with Picomolar Cellular Potencies and Capable of Achieving Tumor Regression” (J Med Chem, 2018).
Activity calls are given as the source filed them. No cut-off for these calls is given here.

Assays:
[1] = system: Mus musculus; assay: Toxicity in SCID mouse xenografted with human RS4:11 cells assessed as body weight loss at 5 mg/kg, iv […] administered every other day three times per week for 3 weeks; format: organism-based; conditions: in vivo, 504 h
How it was run: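 SCID mice carried subcutaneous dorsal RS4;11 xenografts (5 × 10⁶ cells in 50% Matrigel). Once tumors reached ∼100 mm³, mice were randomized to treatment or vehicle. Dosing was 5 mg/kg iv every other day, three times weekly, for 3 weeks. Animals were checked daily for toxicity and weighed 2–3 times weekly during treatment, then at least weekly afterward.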

[2] = biological target: T1, Protein cereblon/Bromodomain-containing protein 3/Cullin-4A (Homo sapiens) (UniProt Q15059+Q96SW2+Q13619); assay: Induction of cereblon/cullin 4A-mediated BRD3 degradation in human RS4:11 cells after 3 hrs by Western blot method; format: cell-based
How it was run: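 RS4;11 cells (2 × 10⁶/well) treated for 3 h at the indicated concentrations. Lysed in RIPA with protease inhibitors and immunoblotted for BRD2, BRD3 and BRD4 with specific antibodies.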

[3] = biological target: T1, Protein cereblon/Bromodomain-containing protein 3/Cullin-4A (Homo sapiens); assay: Induction of cereblon/cullin 4A-mediated BRD3 degradation in human RS4:11 cells at 0.1 nM after 24 hrs by Western blot method; format: cell-based
How it was run: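 Western blot of RS4;11 cells (2 × 10⁶ cells/well) in RPMI 1640 with 10% FBS, 37 °C, 5% CO₂, used within three months of thawing. Compound exposure was 3 h or 24 h at the indicated concentrations. Cells were lysed in RIPA with protease inhibitors, and BRD2, BRD3 and BRD4 were detected with specific antibodies, with GAPDH as loading control.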

[4] = biological target: Protein cereblon/Bromodomain-containing protein 4/Cullin-4A (Homo sapiens) (UniProt O60885+Q96SW2+Q13619); assay: Induction of cereblon/cullin 4A-mediated BRD4 degradation in human RS4:11 cells at 1 nM after 3 hrs in presence of cereblon inhibitor lenalidomide by Western blot method; format: cell-based
[5] = biological target: T1, Protein cereblon/Bromodomain-containing protein 3/Cullin-4A (Homo sapiens); assay: Induction of cereblon/cullin 4A-mediated BRD3 degradation in human RS4:11 cells at 1 nM after 3 hrs in presence of BET inhibitor 4-((3-Cyclopropyl-1-ethyl-1H-pyrazol-5-yl)amino)-7-(3,5-dimethylisoxazol-4-yl)-6-methoxy-N-methyl-9H-pyrimido[4,5-b]-indole-2-carboxamide by Western blot method; format: cell-based
[6] = biological target: T2, Protein cereblon/Bromodomain-containing protein 2/Cullin-4A (Homo sapiens) (UniProt P25440+Q96SW2+Q13619); assay: Induction of cereblon/cullin 4A-mediated BRD2 degradation in human RS4:11 cells at 1 nM after 3 hrs in presence of proteosome inhibitor MG-132 by Western blot method; format: cell-based
[7] = system: Mus musculus; assay: In vivo induction of cereblon/cullin 4A-mediated BRD2 degradation in tumor of SCID mouse xenografted with human RS4:11 cells at 5 mg/kg, iv administered as single dose measured after 24 hrs by Western blot method; format: functional, organism-based
How it was run: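 SCID mice bearing subcutaneous RS4;11 tumors received a single 5 mg/kg iv dose. Sacrificed at 1, 3, 6 and 24 h, with vehicle controls at 6 h, two mice per time point. Tumors ground in liquid nitrogen and lysed in CHAPS buffer, then immunoblotted for BRD2/3/4, c-Myc, PARP/cleaved PARP and caspase-3/cleaved caspase-3. Actin served as loading control.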

[8] = Drug metabolism in mouse liver microsomes assessed as metabolite m2 formation at 10 uM after 20 to 40 mins in presence of beta-NADPH […]; format: ADME, microsome
[9] = system: RS4-11; assay: Antitumor activity against human RS4:11 cells xenografted in SCID mouse assessed as tumor growth regression at 5 mg/kg, iv […] administered every other day three times per week for 3 weeks relative to control; format: functional
How it was run: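 SCID mice given 5×10⁶ RS4;11 cells in 50% Matrigel subcutaneously on the dorsal side, one tumor per mouse. Randomized at ~100 mm³, then dosed 5 mg/kg iv every other day, three times a week for 3 weeks. Tumors measured by caliper 2–3 times/week, V = LW²/2. Body weight recorded 2–3 times/week and daily toxicity checks made.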

[10] = biological target: T2, Protein cereblon/Bromodomain-containing protein 2/Cullin-4A (Homo sapiens); assay: Induction of cereblon/cullin 4A-mediated BRD2 degradation in human RS4:11 cells at 1 nM after 3 hrs in presence of NAE inhibitor MLN4924 by Western blot method; format: cell-based

T1 sequence (Q13619 whole entry, looked up): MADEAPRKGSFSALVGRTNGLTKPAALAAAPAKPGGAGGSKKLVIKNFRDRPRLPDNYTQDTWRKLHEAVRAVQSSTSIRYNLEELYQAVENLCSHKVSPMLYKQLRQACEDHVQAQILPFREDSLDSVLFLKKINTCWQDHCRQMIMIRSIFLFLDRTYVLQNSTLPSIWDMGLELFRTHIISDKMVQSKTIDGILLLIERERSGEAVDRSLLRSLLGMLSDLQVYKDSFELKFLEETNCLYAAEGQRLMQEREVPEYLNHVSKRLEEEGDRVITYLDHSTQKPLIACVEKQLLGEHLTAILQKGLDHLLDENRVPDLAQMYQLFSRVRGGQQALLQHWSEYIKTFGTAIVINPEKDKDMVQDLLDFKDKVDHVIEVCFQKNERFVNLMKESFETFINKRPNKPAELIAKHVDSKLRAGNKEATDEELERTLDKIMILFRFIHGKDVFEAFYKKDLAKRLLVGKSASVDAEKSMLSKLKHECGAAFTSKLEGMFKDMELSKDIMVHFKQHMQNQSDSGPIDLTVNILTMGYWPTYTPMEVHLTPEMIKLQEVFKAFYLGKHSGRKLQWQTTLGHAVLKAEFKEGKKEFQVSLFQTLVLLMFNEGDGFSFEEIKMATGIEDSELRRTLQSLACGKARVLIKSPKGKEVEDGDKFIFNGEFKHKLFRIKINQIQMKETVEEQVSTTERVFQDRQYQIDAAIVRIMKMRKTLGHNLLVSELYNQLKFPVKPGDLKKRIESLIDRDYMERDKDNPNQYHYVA
T1 sequence (Q15059 whole entry, looked up): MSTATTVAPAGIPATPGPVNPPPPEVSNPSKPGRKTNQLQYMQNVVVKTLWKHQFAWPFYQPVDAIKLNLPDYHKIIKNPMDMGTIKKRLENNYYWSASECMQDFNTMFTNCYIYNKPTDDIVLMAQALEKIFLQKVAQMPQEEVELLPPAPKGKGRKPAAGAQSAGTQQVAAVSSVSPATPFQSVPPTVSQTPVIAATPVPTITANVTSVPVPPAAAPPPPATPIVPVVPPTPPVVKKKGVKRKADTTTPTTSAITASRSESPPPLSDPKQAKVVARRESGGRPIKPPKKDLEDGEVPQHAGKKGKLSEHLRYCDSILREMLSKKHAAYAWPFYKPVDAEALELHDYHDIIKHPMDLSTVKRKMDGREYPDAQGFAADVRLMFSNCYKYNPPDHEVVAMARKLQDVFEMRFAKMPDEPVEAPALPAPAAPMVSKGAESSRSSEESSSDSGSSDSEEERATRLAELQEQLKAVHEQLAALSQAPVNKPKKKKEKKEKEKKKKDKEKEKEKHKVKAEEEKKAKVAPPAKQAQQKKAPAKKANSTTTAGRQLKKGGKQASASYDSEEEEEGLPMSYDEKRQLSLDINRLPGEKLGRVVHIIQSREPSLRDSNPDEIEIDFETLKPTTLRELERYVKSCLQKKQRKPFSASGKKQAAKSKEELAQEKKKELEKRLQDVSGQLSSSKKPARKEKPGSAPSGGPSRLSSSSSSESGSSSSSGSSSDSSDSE
T1 sequence (Q96SW2 whole entry, looked up): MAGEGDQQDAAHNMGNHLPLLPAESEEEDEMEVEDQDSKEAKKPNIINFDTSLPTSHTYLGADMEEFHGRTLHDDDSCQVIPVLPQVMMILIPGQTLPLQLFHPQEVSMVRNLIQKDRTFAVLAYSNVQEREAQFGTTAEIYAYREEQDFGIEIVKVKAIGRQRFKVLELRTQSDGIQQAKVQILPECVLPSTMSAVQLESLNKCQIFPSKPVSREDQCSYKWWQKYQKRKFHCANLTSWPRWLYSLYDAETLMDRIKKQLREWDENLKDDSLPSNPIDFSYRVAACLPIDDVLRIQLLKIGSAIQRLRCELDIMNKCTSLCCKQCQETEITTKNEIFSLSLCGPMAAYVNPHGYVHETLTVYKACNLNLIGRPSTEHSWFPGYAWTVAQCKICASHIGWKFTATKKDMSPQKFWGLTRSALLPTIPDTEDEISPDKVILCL
T2 sequence (P25440 whole entry, looked up): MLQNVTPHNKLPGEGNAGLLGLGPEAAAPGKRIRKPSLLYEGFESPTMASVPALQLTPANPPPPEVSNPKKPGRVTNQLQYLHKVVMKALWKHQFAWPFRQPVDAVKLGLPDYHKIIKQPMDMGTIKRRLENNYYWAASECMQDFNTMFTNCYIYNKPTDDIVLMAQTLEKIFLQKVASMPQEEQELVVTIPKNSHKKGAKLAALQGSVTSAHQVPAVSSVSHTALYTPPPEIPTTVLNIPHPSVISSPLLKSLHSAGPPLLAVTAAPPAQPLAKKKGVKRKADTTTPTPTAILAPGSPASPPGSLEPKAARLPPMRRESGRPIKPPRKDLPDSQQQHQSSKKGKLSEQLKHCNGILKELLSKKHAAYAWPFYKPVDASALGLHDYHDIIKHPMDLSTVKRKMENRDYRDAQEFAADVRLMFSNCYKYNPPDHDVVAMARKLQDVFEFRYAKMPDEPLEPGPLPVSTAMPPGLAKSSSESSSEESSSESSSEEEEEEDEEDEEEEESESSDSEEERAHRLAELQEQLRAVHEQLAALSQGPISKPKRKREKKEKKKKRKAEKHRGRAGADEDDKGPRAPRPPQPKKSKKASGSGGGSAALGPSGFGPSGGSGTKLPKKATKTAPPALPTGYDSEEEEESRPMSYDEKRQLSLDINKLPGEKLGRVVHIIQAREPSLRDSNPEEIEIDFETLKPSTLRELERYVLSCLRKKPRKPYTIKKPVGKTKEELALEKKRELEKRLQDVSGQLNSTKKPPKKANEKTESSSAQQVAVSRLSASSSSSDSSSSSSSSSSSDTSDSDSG
T2 sequence (Q13619 whole entry, looked up): as the sequence (Q13619 whole entry, looked up) above
T2 sequence (Q96SW2 whole entry, looked up): as the sequence (Q96SW2 whole entry, looked up) above

Activity [2]: Dose-dependent effect
Activity [3]: Active
Activity [4]: inactive
Activity [5]: inactive
Activity [6]: inactive
Drug metabolism [8]: Metabolite_Detected
Activity [10]: inactive
SMILES: CCn1nc(C2CC2)cc1Nc1nc(C(=O)NCCCCCc2cccc3c2CN(C2CCC(=O)NC2=O)C3=O)nc2[nH]c3cc(-c4c(C)noc4C)c(OC)cc3c12 (stereo not given)
Activity [1]: Non-Toxic
Activity [7]: Active
Activity [9]: >90%
